# In paper PMC3378255 (ACS chemical neuroscience, 2012):
# Where two headings read alike, the source gives them in different places.
# Tests used:
# [1] = system: Fa2N-4 immortalized human hepatocytes; experiment: Hepatic toxicity; assay type: cell-based; conditions: in words
# [2] = Plasma protein binding, mouse; assay type: in vitro ADME
# [3] = Plasma protein binding, human; assay type: in vitro ADME; conditions: for bound to both human and mouse plasma: human and mouse plasma together; for plasma protein binding (% Bound): human
# [4] = target: KOR (Homo sapiens, UniProt P41145); experiment: PDSP radioligand binding assay, KOR
# [5] = system: 44 GPCR and other molecular targets; experiment: PDSP binding assay panel of 44 GPCR and other molecular targets
# Outline: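 The Psychoactive Drug Screening Program ran radioligand binding assays across 44 GPCR and other targets. Test compounds were first screened at a single 10 μM concentration. Those showing significant activity then went to Ki determination.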
# [6] = mouse, microsomes, 1 h
# Chain of KOR (P41145 whole entry): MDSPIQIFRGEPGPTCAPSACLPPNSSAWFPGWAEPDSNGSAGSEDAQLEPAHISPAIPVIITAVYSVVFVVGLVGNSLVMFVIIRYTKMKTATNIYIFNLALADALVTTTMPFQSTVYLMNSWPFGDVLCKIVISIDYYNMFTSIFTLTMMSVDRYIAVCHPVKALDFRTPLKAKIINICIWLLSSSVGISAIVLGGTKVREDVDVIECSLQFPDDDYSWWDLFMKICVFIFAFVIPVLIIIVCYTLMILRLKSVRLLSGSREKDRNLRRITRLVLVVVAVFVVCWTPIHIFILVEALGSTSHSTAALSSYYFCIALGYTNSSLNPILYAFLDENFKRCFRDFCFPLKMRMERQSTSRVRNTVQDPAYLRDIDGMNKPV
SMILES,toxicity toward human hepatocytes [1],plasma protein binding (% Bound) ([2]; 1µM),plasma protein binding (% Bound) ([2]; 10µM),bound to both human and mouse plasma [3],plasma protein binding (% Bound) ([3]; 1µM),plasma protein binding (% Bound) ([3]; 10µM),Ki [4],"affinity across the PDSP assay panel ([5]; in words, concentrations up to 10,000 nM)","Ki ([5]; read-out: Ki values for 11 non-opioid targets, weak binding affinity, PDSP panel)",PAMPA Pe,hepatic microsome stability [6],PAMPA Pe (pH 7.4)
"O=C(c1ccccn1)N(Cc1cccs1)C1(C(=O)NC2CCCCC2)CCCCC1 [1{1}, N-(1-(Cyclohexylcarbamoyl)cyclohexyl)-N-(thiophen-2-ylmethyl)picolinamide]",significant toxicity,94.05 % Bound,90.70 % Bound,90–99%,99.59 % Bound,99.07 % Bound,0.0006 µM,affinity only for the opioid receptors,,,,
Clc1ccc(CSc2nnc(-c3ccccn3)n2Cc2ccco2)cc1Cl [2{8}],,99.80 % Bound,99.64 % Bound,90–99%,99.75 % Bound,99.80 % Bound,,,1 to 10 µM,,,
"Cc1ccc(S(=O)(=O)NCc2ccc(C(=O)NCCN(Cc3ccccc3)C(C)C)cc2)cc1 [3{1}, N-(2-(Benzyl(isopropyl)amino)ethyl)-4-((4-methylphenylsulfonamido)methyl)benzamide]",,98.90 % Bound,98.92 % Bound,90–99%,99.67 % Bound,99.73 % Bound,,,,1710–1940 ×10^−6 cm/s,,
"COc1ccc(N2CCN(CCCNC(=O)Cn3c(=O)c4cccn4c4c(C)ccnc43)CC2)cc1 [4{13}, N-(3-(4-(4-Methoxyphenyl)piperazin-1-yl)propyl)-2-(1-methyl-6-oxopyrido[2,3-e]pyrrolo[1,2-a]pyrazin-5(6H)-yl)acetamide]",,88.46 % Bound,80.07 % Bound,80–94%,93.96 % Bound,88.54 % Bound,,,,2.7e-05 cm/s,7.3 % remaining,0.000757 cm/s
